Key:
[1] = Tmax in Sprague-Dawley rat at 3 mg/kg, po by LC-MS/MS analysis; assay type: ADME, organism-based; conditions: in vivo
[2] = tested on: alpha-1 acid glycoprotein; assay: Binding affinity to alpha-1 acid glycoprotein (unknown origin); assay type: ADME; conditions: human, read-out: PB (converted)
PANC-1 = assay: Growth inhibition of human PANC1 cells after 48 hrs by MTT assay; assay type: functional; conditions: PANC-1, 48 h
Summary of the method: (§1)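 Cancer cell lines sourced from the National Cancer Institute (USA). Cells kept in appropriate growth medium at 37 °C, 95% humidity, 5% CO2. Antiproliferation read by tetrazolium (MTT) assay. GI50 values were determined only for compounds selected after an initial single-concentration screen.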

[3] = target: CDK9/cyclin T1 (Homo sapiens) (UniProt O60563+P50750); assay: Inhibition of CDK9/cyclin T1 (unknown origin) at 0.5 uM using YSPTSPSYSPTSPSYSPTSPKKK as substrate after 30 mins in presence of [33P]-gamma-ATP by filter binding assay relative to control; assay type: protein-complex assay
COLO 205 = assay: Growth inhibition of human COLO205 cells after 48 hrs by MTT assay; assay type: functional; conditions: COLO 205, 48 h; summary of the method: as §1
[4] = Ratio of Cmax in BALB/c mouse at 30 mg/kg, po to GI50 for human MIAPaCa2 cells
[5] = Protein binding in mouse plasma at 3 uM after 5 hrs by equilibrium dialysis method; assay type: ADME, cell-free; conditions: read-out: PPB (converted)
[6] = Cmax in Sprague-Dawley rat at 3 mg/kg, po by LC-MS/MS analysis; assay type: ADME, organism-based; design: dose 3 mg/kg, route oral; conditions: in vivo
[7] = target: CDK2/Cyclin A2 (Homo sapiens) (UniProt P24941+P20248); assay: Inhibition of CDK2/cyclin A (unknown origin) at 0.5 uM using histone H1 as substrate after 30 mins in presence of [33P]-gamma-ATP by filter binding assay relative to control; assay type: protein-complex assay
[8] = Half life in Sprague-Dawley rat at 30 mg/kg, po by LC-MS/MS analysis; assay type: ADME, organism-based; conditions: in vivo
[9] = Chemical stability of compound in phosphate buffered saline at pH 7.4 assessed as parent compound remaining at 120 ug/ml after 24 hrs by HPLC method; assay type: physicochemical; conditions: read-out: Stability
Mus musculus [10] = assay: Toxicity in CD1 nude mouse xenografted with human MOLT4 cells assessed as change in body weight at 25 to 75 mg/kg, po qd administered on day 10 to 25 post tumor inoculation; assay type: organism-based; conditions: in vivo
Liver = assay: Drug uptake in Sprague-Dawley rat liver at 30 mg/kg, po after 8 hrs; assay type: ADME, organism-based; conditions: in vivo
[11] = Half life in dog liver microsomes at 100 uM after 30 mins by LC-MS/MS analysis; assay type: ADME, Canis lupus familiaris, microsome
MIA PaCa-2 = assay: Growth inhibition of human MIAPaCa2 cells at 10 uM after 48 hrs by MTT assay relative to control; assay type: functional; conditions: MIA PaCa-2, 48 h, read-out: GI
Summary of the method: (§2)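 Single-concentration primary screen at 10 μM by MTT assay. Cells were NCI-sourced cancer lines grown in appropriate medium at 37 °C, 95% humidity, 5% CO2. Growth inhibition is expressed relative to control.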

Mus musculus [12] = assay: Toxicity in CD1 nude mouse xenografted with human HCT116 cells assessed as mortality at 50 mg/kg, po qd administered on day 10 to 25 post tumor inoculation; assay type: organism-based; conditions: in vivo
PC-3 = assay: Growth inhibition of human PC3 cells at 10 uM after 48 hrs by MTT assay relative to control; assay type: functional; conditions: PC-3, 48 h, read-out: GI; summary of the method: as §2
[13] = AUC in BALB/c mouse at 3 mg/kg, po by LC-MS/MS analysis; assay type: ADME, organism-based; conditions: in vivo
[14] = Intrinsic clearance in dog hepatocytes assessed per million cells at 3 uM after 180 mins by LC-MS/MS analysis; assay type: ADME, cell-based, Canis lupus familiaris, Hepatocyte; conditions: read-out: CLH
Summary of the method: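 Intrinsic clearance obtained from substrate disappearance over time, reported per mg protein (microsomes, S9) or per 10^6 cells (hepatocytes).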

HCT-116 = assay: Growth inhibition of human HCT116 cells after 48 hrs by MTT assay; assay type: functional; conditions: HCT-116, 48 h; summary of the method: as §1
HL-60 = assay: Growth inhibition of human HL60 cells at 10 uM after 48 hrs by MTT assay relative to control; assay type: functional; conditions: HL-60, 48 h, read-out: GI; summary of the method: as §2
Mus musculus [15] = assay: Toxicity in CD1 nude mouse xenografted with human MIAPaCa2 cells assessed as mortality at 50 mg/kg, po qd administered on day 10 to 25 post tumor inoculation; assay type: organism-based; conditions: in vivo
[16] = Intrinsic clearance in rat liver microsomes assessed per mg of protein at 100 uM after 30 mins by LC-MS/MS analysis; assay type: ADME, microsome; conditions: read-out: CLH
BT-549 = assay: Growth inhibition of human BT549 cells after 48 hrs by MTT assay; assay type: functional; conditions: BT-549, 48 h; summary of the method: as §1
[17] = Growth inhibition of human NCI-H322 cells after 48 hrs by MTT assay; assay type: functional; conditions: NCI-H322, 48 h; summary of the method: as §1
[18] = Intrinsic clearance in rat hepatocytes assessed per million cells at 3 uM after 180 mins by LC-MS/MS analysis; assay type: ADME, cell-based, Hepatocyte; conditions: read-out: CLH
Cytochrome P450 2C9 = Cytochrome P450 2C9 (Homo sapiens, UniProt P11712); assay: Time-dependent inhibition of human CYP2C9 at 2 uM using fluorogenic substrate by fluorometric method; assay type: ADME
OVCAR-4 = assay: Growth inhibition of human OVCAR4 cells after 48 hrs by MTT assay; assay type: functional; conditions: OVCAR-4, 48 h; summary of the method: as §1
CDK6/cyclin D1 = CDK6/cyclin D1 (Homo sapiens, UniProt Q00534); assay: Inhibition of CDK6/cyclin D1 (unknown origin) after 30 mins in presence of [33P]-gamma-ATP by filter binding assay; assay type: protein-complex assay
Salmonella typhimurium = assay: Mutagenicity in Salmonella typhimurium TA100 at 50 ug/plate in absence of liver S9 fraction by Ames test; assay type: toxicity; conditions: salmonella enterica subsp. enterica serovar typhimurium
[19] = Volume of distribution at steady state in BALB/c mouse at 1 mg/kg, iv by LC-MS/MS analysis; assay type: ADME, organism-based; conditions: in vivo, read-out: Vdss
[20] = Growth inhibition of human SW630 cells after 48 hrs by MTT assay; assay type: functional; conditions: SW630, 48 h; summary of the method: as §1
[21] = Half life in monkey liver S9 fraction preincubated for 5 mins followed by NADPH addition measured after 30 mins by LC-MS/MS analysis; assay type: ADME, tissue-based, Macaca mulatta; conditions: rhesus monkey
[22] = AUC (0 to t) in BALB/c mouse at 1 mg/kg, iv by LC-MS/MS analysis; assay type: ADME, organism-based; conditions: in vivo
[23] = Tmax in BALB/c mouse at 10 mg/kg, po by LC-MS/MS analysis; assay type: ADME, organism-based; conditions: in vivo
[24] = Intrinsic clearance in mouse liver microsomes assessed per mg of protein at 100 uM after 30 mins by LC-MS/MS analysis; assay type: ADME, microsome; conditions: read-out: CLH
A-431 = assay: Growth inhibition of human A431 cells after 48 hrs by MTT assay; assay type: functional; conditions: A-431, 48 h; summary of the method: as §1
[25] = tested on: Tyrosine-protein kinase ABL1 (Homo sapiens), P00519 [H396P]; assay: Inhibition of partial length human ABL1 H396P mutant expressed in mammalian expression system at 0.5 uM by KINOMEscan method relative to control
Summary of the method: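 Competition binding screen (KINOMEscan) at 0.5 μM; primary binding read out as % of control, lower values indicating stronger interaction.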

Sequence of Cytochrome P450 2C9 (P11712 whole entry): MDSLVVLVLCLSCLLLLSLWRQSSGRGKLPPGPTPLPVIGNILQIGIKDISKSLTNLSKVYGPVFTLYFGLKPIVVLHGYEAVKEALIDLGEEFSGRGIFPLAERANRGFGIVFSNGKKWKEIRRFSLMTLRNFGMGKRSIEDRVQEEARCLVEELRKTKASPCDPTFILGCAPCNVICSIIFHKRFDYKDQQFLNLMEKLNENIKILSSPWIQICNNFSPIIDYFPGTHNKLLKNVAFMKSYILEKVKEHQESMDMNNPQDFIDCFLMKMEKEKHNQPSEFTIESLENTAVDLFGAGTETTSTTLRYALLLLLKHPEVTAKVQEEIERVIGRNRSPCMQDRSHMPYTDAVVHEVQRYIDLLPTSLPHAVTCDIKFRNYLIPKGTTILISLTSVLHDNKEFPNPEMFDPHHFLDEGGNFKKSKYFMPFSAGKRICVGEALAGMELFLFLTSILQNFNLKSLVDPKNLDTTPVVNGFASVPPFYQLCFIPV
Sequence of CDK6/cyclin D1 (P24385 whole entry): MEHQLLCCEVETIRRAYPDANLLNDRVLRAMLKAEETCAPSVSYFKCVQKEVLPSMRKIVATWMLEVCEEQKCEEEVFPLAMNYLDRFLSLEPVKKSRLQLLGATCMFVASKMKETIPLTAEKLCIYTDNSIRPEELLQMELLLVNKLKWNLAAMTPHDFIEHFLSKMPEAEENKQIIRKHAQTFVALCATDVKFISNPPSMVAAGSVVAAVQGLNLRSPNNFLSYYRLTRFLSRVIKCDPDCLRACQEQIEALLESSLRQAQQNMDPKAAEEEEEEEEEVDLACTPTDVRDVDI
Sequence of CDK6/cyclin D1 (Q00534 whole entry): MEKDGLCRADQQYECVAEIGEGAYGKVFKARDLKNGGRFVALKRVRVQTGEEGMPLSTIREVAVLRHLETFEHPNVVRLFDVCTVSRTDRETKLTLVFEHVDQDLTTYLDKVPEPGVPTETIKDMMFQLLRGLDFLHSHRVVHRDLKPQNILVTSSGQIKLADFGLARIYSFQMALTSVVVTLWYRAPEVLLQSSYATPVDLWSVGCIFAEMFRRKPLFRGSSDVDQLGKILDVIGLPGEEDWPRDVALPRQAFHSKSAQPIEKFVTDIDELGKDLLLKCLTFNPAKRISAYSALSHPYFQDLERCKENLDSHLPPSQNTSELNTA

## CN1CC[C@H](c2c(O)cc(O)c3c(=O)cc(/C=C/c4c(Cl)cccc4Cl)oc23)[C@H](O)C1
[1]
  Tmax: 30 min
[2]
  fraction unbound: 0.017
PANC-1
  GI50: 4 µM
[3]
  inhibition: 94%
COLO 205
  GI50: 7 µM
[4]
  Ratio: 4
[5]
  fraction unbound at 5 h, 3 µM: 0.028
[6]
  Cmax: 316 nM
[7]
  inhibition: 90%
[8]
  half-life: 194 min
[9]
  remaining at 24 h, 120 ug/ml: 100%
Mus musculus [10]
  Activity: Non-Toxic
Liver
  Drug uptake: Active
[11]
  half-life at 100 µM: 24 min
MIA PaCa-2
  inhibition of growth at 10 µM: 88%
Mus musculus [12]
  Activity: Non-Toxic
PC-3
  inhibition of growth at 10 µM: 84%
[13]
  AUC: 0.643 µM·h
[14]
  hepatocyte CLint at 3 µM: 12.3 µL/min/1e6 cells
HCT-116
  GI50: 5 µM
HL-60
  inhibition of growth at 10 µM: 90%
Mus musculus [15]
  Activity: Non-Toxic
[16]
  microsomal CLint at 100 µM: < 13 µL/min/mg
BT-549
  GI50: 5 µM
[17]
  GI50: 2 µM
[18]
  hepatocyte CLint at 3 µM: 9.2 µL/min/1e6 cells
Cytochrome P450 2C9
  TDI: Not Active
OVCAR-4
  GI50: 9 µM
CDK6/cyclin D1
  IC50: 0.045 µM
Salmonella typhimurium
  Activity: Non-Toxic
[19]
  Vd: 14.1 L/kg
[20]
  GI50: 0.3 µM
[21]
  half-life: 56 min
[22]
  AUC(0-t): 0.525 µM·h
[23]
  Tmax: 15 to 103 min
[24]
  microsomal CLint at 100 µM: < 8.8 µL/min/mg
A-431
  GI50: 8 µM
[25]
  inhibition: > 98%

Source: ChEMBL document CHEMBL4043283, “Discovery and Preclinical Development of IIIM-290, an Orally Active Potent Cyclin-Dependent Kinase Inhibitor” (J Med Chem, 2018)
